# Laboratory results from publication PMC2212458 (The Journal of Experimental Medicine, 1998).
# Columns and labels:
# [1] = test system: gp100-reactive T cells with EL-4 thymoma cells; test: Recognition of peptide-pulsed EL-4 at limiting concentrations, IFN-γ ELISA; format: cell-based; settings: human versus mouse epitope
# [2] = target: H-2D^b (Mus musculus, UniProt P01899); test: MHC class I stabilization assay on RMA/S cells; format: binding
# In short: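 RMA/S cells (TAP-deficient, H-2b) preincubated 24 h at room temperature, then pulsed with peptides across a concentration range, with control peptides, at room temperature (25°C). Next, 4 h at 37°C to allow turnover of empty class I. Stained with FITC anti-H-2Db mAb KH95 for 1 h at 4°C and analysed by flow cytometry. Expressed as percentage of maximal stabilization at 100 μM.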
# H-2D^b, sequence (P01899 whole entry, looked up): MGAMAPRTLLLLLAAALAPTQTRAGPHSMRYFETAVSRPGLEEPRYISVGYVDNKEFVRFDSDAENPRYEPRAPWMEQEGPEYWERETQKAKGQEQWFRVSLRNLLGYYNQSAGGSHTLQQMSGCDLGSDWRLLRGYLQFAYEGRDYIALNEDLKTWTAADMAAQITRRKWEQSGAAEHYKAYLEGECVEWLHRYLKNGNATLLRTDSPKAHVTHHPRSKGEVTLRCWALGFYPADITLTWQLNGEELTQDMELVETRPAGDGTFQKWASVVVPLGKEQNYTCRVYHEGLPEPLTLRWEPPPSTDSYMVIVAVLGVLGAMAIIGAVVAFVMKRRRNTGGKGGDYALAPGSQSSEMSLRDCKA
sequence,measurement,setting,value
KVPRNQDWL [hgp100_25–33],increase in ability to trigger interferon γ release by T cells,[1],3 log
same,affinity for H-2D^b,"[2]; compared with mgp100_25–33, Fig. 6",dramatically increased affinity
same,increase in ability to stabilize “empty” D^b on RMA-S cells,[2]; human versus mouse epitope,2 log
